Experimental data pooled from the literature.
Each line is one published result; the experiments were not run side by side.
Target: MAP/microtubule affinity-regulating kinase 3 (MARK3, Homo sapiens, UniProt P27448)

CC(C)(C)c1ccc(-c2nc(CBr)nn2-c2cccc(O)c2)cc1
remaining binding (cell-free assay; competition with immobilised ligand; 10 µM): 85%

F[C@@H]1CCN(c2nccc(-c3cnn4ncccc34)n2)C1
remaining binding (binding; 1 µM): 100%

C=CC(=O)N1CCC(C(=O)NCC(=O)N2CCN(c3nc(-c4cnc(N)nc4C(F)F)nc(N4CCOCC4)n3)CC2)CC1
remaining binding (binding; competition with immobilised ligand; 1 µM): 65%

c1cnn2ncc(-c3ccnc(N4CCC45COC5)n3)c2c1
remaining binding (binding; 1 µM): 100%

O=C(Nc1ccc(Oc2ccc(F)cc2)cc1)N1CCc2ncccc2[C@H]1c1ccc(F)cc1
remaining binding (cell-free assay; competition with immobilised ligand; 1 µM): 100%

CN(C)c1nccc(-c2cnn3ncccc23)n1
remaining binding (binding; 1 µM): 100%

CO[C@H]1CC[C@H](CNc2ccc(S(=O)(=O)NC(=O)c3ccc(N4CCN(CC5=C(c6ccc(Cl)cc6)CC(C)(C)CC5)CC4)cc3Oc3cnc4[nH]ccc4c3)cc2[N+](=O)[O-])CC1
remaining binding (cell-free assay; competition with immobilised ligand; 1 µM): 96%

COc1cnc(Nc2cccc(S(N)(=O)=O)c2)nc1N1CCN(c2ccccc2)CC1
remaining binding (binding; competition with immobilised ligand; 1 µM): 100%

O=C(Nc1cccnn1)N1CCC(=Cc2cccc(Oc3ccc(C(F)(F)F)cn3)c2)CC1
remaining binding (cell-free assay; competition with immobilised ligand; 1 µM): 89%

CN(c1nccc(-c2cnn3ncccc23)n1)C1CC1
remaining binding (binding; 1 µM): 100%

O=C(NCC1CCOCC1)c1n[nH]cc1NC(=O)c1c(F)cccc1F
remaining binding (binding; competition with immobilised ligand; 1 µM): 100%

CN(C)C(=O)Cn1cc(-c2nc([C@@](C)(c3ccc(-c4cnc(N)nc4)cc3)C3CC3)no2)cn1
remaining binding (cell-free assay; competition with immobilised ligand; 1 µM): 99%

O=C(c1ccc(Nc2nccc(-c3cc4ccccc4s3)n2)cc1)N1CCC(N2CCCC2)CC1
remaining binding (binding; competition with immobilised ligand; 1 µM): 100%

FC(F)(F)Oc1cccc(-c2cnc3ccc(-c4ccncc4)nn23)c1
remaining binding (cell-free assay; competition with immobilised ligand; 5 µM): 97%

C[C@@H]1CN(c2ccc3ncc(-c4ccc5[nH]nc(C6CC6)c5c4)n3n2)C[C@H](C)O1
remaining binding (binding; competition with immobilised ligand; 0.5 µM): 100%

CCc1ccccc1C(=O)Nc1n[nH]c2c(C)c(F)c(C3C(C#N)=C(C)N(C)C(C)=C3C#N)cc12
remaining binding (cell-free assay; competition with immobilised ligand; 1 µM): 30%

O=C(NCCCN1CCOCC1)c1ccc(Nc2ncc(Cl)c(-c3ccc(Cl)s3)n2)cc1
remaining binding (binding; competition with immobilised ligand; 1 µM): 100%

C[C@H]1CCN(c2nccc(-c3cnn4ncccc34)n2)C1
remaining binding (binding; 1 µM): 92%

CC(=O)Nc1c(C(C)=O)c(=O)n(C)c2nc(-c3ccc(Cl)cc3Cl)c(-c3ccc(Cl)cc3)cc12
remaining binding (cell-free assay; competition with immobilised ligand; 1 µM): 100%

N#Cc1ccccc1CSc1nnc2c(n1)[nH]c1ccccc12
remaining binding (binding; competition with immobilised ligand; 10 µM): 93%

COc1ncc2cc3ccccc3nc2c1C#N
remaining binding (cell-free assay; competition with immobilised ligand; 5 µM): 100%

N[C@@H]1CCN(c2nccc(-c3cnn4ncccc34)n2)C1
remaining binding (binding; 1 µM): 100%

C[C@H](c1cccc(C#N)c1)n1cc(Cl)cc(C(N)=O)c1=N
remaining binding (cell-free assay; competition with immobilised ligand; 1 µM): 100%

O=C(c1ccc(Nc2ncc(Cl)c(-c3cc4ccccc4s3)n2)cc1)N1CCC(N2CCCC2)CC1
remaining binding (binding; competition with immobilised ligand; 1 µM): 100%
